According to ChEMBL document CHEMBL3120115, “Synthesis and biological evaluation of 2-oxonicotinonitriles and 2-oxonicotinonitrile based nucleoside analogues” (Eur J Med Chem, 2014):

Tests used:
Hepatitis B virus = assay: Antiviral activity against Hepatitis B virus assessed as inhibition of viral infection by DNA virion assay; format: functional, organism-based
Influenza B virus = assay: Antiviral activity against Influenza B virus by cytopathy assay; format: functional, organism-based
West Nile virus = assay: Antiviral activity against West Nile virus by visual/neutral red test; format: functional, organism-based
Influenza A virus [1] = assay: Antiviral activity against Influenza A virus H3N2 by cytopathy assay; format: functional, organism-based
[2] = Selectivity index, ratio of CC50 for cytotoxicity to EC50 for HSV2; format: toxicity; conditions: read-out: Ratio CC50/EC50
Outline: (§1)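 CC50 is the concentration at which 50% of cells die, and EC50 is the concentration inhibiting 50% of viral infection. SI is calculated as the CC50/EC50 ratio.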

SARS-CoV = assay: Antiviral activity against SARS coronavirus by visual/neutral red test; format: functional, organism-based; conditions: Severe acute respiratory syndrome-related coronavirus
Human alphaherpesvirus 1 = assay: Antiviral activity against HSV1 assessed as inhibition of viral infection; format: functional, organism-based
[3] = Selectivity index, ratio of CC50 for cytotoxicity to EC50 for Influenza A virus H3N2; format: toxicity; conditions: read-out: Ratio CC50/EC50; outline: as §1
Hepatitis C virus = assay: Antiviral activity against Hepatitis C virus assessed as inhibition of viral infection by RNA replicon assay; format: functional, organism-based, Hepacivirus hominis
[4] = Selectivity index, ratio of CC50 for cytotoxicity to EC50 for Influenza A virus H1N1; format: toxicity; conditions: read-out: Ratio CC50/EC50; outline: as §1
Human alphaherpesvirus 2 = assay: Antiviral activity against HSV2 assessed as inhibition of viral infection; format: functional, organism-based
[5] = Selectivity index, ratio of CC50 for cytotoxicity to EC50 for HSV1; format: toxicity; conditions: read-out: Ratio CC50/EC50; outline: as §1
Influenza A virus [6] = assay: Antiviral activity against Influenza A virus H5N1 by cytopathy assay; format: functional, organism-based
Influenza A virus [7] = assay: Antiviral activity against Influenza A virus H1N1 by cytopathy assay; format: functional, organism-based
[8] = Selectivity index, ratio of CC50 for cytotoxicity to EC50 for Influenza B virus; format: toxicity; conditions: read-out: Ratio CC50/EC50; outline: as §1
Aspergillus viridinutans = assay: Antimicrobial activity against Aspergillus viridinutans at 250 ug/disc after 5 to 7 days by well diffusion method; format: functional; conditions: read-out: DIZ
Outline: (§2)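 Well diffusion assay. Bacteria were grown on nutrient agar and fungi on Czapek's-Dox agar; spores were inoculated into sterilized medium, dispersed and poured into plates. Compounds were dissolved in DMF at 250 mg/mL and loaded into 1 cm wells. Plates stood 24 h refrigerated for diffusion, then were incubated at 35 °C for 48 h (bacteria) or 28 °C for 5-7 days (fungi). Inhibition zone diameter was read in mm. DMF-only wells served as negative control.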

Escherichia coli = assay: Antimicrobial activity against Escherichia coli at 250 ug/disc after 48 hrs by well diffusion method; format: functional; conditions: read-out: DIZ; outline: as §2
[9] = Selectivity index, ratio of CC50 for cytotoxicity to EC50 for Influenza A virus H5N1; format: toxicity; conditions: read-out: Ratio CC50/EC50; outline: as §1
Bacillus subtilis = assay: Antimicrobial activity against Bacillus subtilis at 250 ug/disc after 48 hrs by well diffusion method; format: functional; conditions: read-out: DIZ; outline: as §2
Aspergillus niger = assay: Antimicrobial activity against Aspergillus niger at 250 ug/disc after 5 to 7 days by well diffusion method; format: functional; conditions: read-out: DIZ; outline: as §2

For `N#Cc1c(-c2cccs2)cc(-c2cccs2)nc1O`, the EC50 (Hepatitis B virus) was > 100 µM, the EC50 (Influenza B virus) was > 100 µM and the EC50 (West Nile virus) was > 4.6 µM. For the same compound, the EC50 (Influenza A virus [1]) was 16 µM, the selectivity ratio [2] was < 4.8 and the EC50 (SARS-CoV) was > 100 µM. The EC50 (Human alphaherpesvirus 1) was > 12 µM, the selectivity ratio [3] was > 4.2 and the EC50 (Hepatitis C virus) was > 100 µM. The selectivity ratio [4] was > 3.1, the EC50 (Human alphaherpesvirus 2) was > 12 µM and the selectivity ratio [5] was < 4.7. The EC50 (Influenza A virus [6]) was > 100 µM and the EC50 (Influenza A virus [7]) was 32 µM.

For `CC(=O)OC[C@H]1O[C@@H](n2c(-c3cccs3)cc(-c3ccc(C(C)C)cc3)c(C#N)c2=O)[C@H](OC(C)=O)[C@@H](OC(C)=O)[C@@H]1OC(C)=O`, the EC50 (Hepatitis B virus) was > 100 µM, the EC50 (Influenza B virus) was 40 µM and the EC50 (West Nile virus) was > 4.7 µM. The EC50 (Influenza A virus [1]) was 33 µM, the selectivity ratio [2] was > 4.9 and the EC50 (SARS-CoV) was > 100 µM. The EC50 (Human alphaherpesvirus 1) was 67.2 µM, the selectivity ratio [8] was > 2.2 and the selectivity ratio [3] was > 3. The zone of inhibition at 250 µg/disc (Aspergillus viridinutans) was 7 mm, the EC50 (Hepatitis C virus) was > 100 µM and the zone of inhibition at 250 µg/disc (Escherichia coli) was 0 mm. For the same compound, the EC50 (Human alphaherpesvirus 2) was 60.3 µM, the selectivity ratio [5] was > 4.4 and the selectivity ratio [9] was 1. It also gave a zone of inhibition at 250 µg/disc (Bacillus subtilis) of 1 mm and an EC50 (Influenza A virus [6]) of 32 µM.

In the case of `CC(=O)OC[C@H]1O[C@@H](n2c(-c3cccs3)cc(-c3cccs3)c(C#N)c2=O)[C@H](OC(C)=O)[C@@H](OC(C)=O)[C@@H]1OC(C)=O`, the EC50 (Hepatitis B virus) is reported as > 100 µM, the EC50 (Influenza B virus) is reported as 32 µM and the EC50 (West Nile virus) is reported as > 3 µM. The EC50 (Influenza A virus [1]) was 40 µM, the selectivity ratio [2] was < 4 and the EC50 (SARS-CoV) was > 32 µM. For the same compound, the EC50 (Human alphaherpesvirus 1) was > 60 µM, the zone of inhibition at 250 µg/disc (Aspergillus niger) was 8 mm and the selectivity ratio [8] was 1. The selectivity ratio [3] was > 2.5, the zone of inhibition at 250 µg/disc (Aspergillus viridinutans) was 6 mm and the EC50 (Hepatitis C virus) was > 100 µM. For the same compound, the zone of inhibition at 250 µg/disc (Escherichia coli) was 0 mm, the EC50 (Human alphaherpesvirus 2) was > 60 µM and the selectivity ratio [5] was < 4. For the same compound, the zone of inhibition at 250 µg/disc (Bacillus subtilis) was 2 mm and the EC50 (Influenza A virus [6]) was > 100 µM.

Work on `CC(C)c1ccc(-c2cc(-c3cccs3)n([C@@H]3O[C@H](CO)[C@@H](O)[C@H](O)[C@H]3O)c(=O)c2C#N)cc1` yielded a zone of inhibition at 250 µg/disc (Aspergillus niger) of 7 mm, a zone of inhibition at 250 µg/disc (Aspergillus viridinutans) of 8 mm and a zone of inhibition at 250 µg/disc (Escherichia coli) of 0 mm. For the same compound, the zone of inhibition at 250 µg/disc (Bacillus subtilis) was 10 mm.

Compound `N#Cc1c(-c2cccs2)cc(-c2cccs2)n([C@@H]2O[C@H](CO)[C@@H](O)[C@H](O)[C@H]2O)c1=O` has a zone of inhibition at 250 µg/disc (Aspergillus viridinutans) of 6 mm and a zone of inhibition at 250 µg/disc (Bacillus subtilis) of 2 mm.

`CC(=O)OC[C@H]1O[C@@H](n2c(-c3ccccn3)cc(-c3ccc(Cl)cc3)c(C#N)c2=O)[C@H](OC(C)=O)[C@@H](OC(C)=O)[C@H]1OC(C)=O` showed a zone of inhibition at 250 µg/disc (Aspergillus niger) of 7 mm, a zone of inhibition at 250 µg/disc (Aspergillus viridinutans) of 5 mm and a zone of inhibition at 250 µg/disc (Escherichia coli) of 0 mm.

`CC(=O)OC[C@H]1O[C@@H](n2c(-c3cccs3)cc(-c3ccc(C(C)C)cc3)c(C#N)c2=O)[C@H](OC(C)=O)[C@@H](OC(C)=O)[C@H]1OC(C)=O` showed a zone of inhibition at 250 µg/disc (Aspergillus niger) of 9 mm and a zone of inhibition at 250 µg/disc (Aspergillus viridinutans) of 6 mm.

`N#Cc1c(-c2ccc(Cl)cc2)cc(-c2ccccn2)n([C@@H]2O[C@H](CO)[C@H](O)[C@H](O)[C@H]2O)c1=O` gave a zone of inhibition at 250 µg/disc (Aspergillus viridinutans) of 7 mm, a zone of inhibition at 250 µg/disc (Escherichia coli) of 0 mm and a zone of inhibition at 250 µg/disc (Bacillus subtilis) of 2 mm.

`CC(C)c1ccc(-c2cc(-c3cccs3)n([C@@H]3O[C@H](CO)[C@H](O)[C@H](O)[C@H]3O)c(=O)c2C#N)cc1` gave a zone of inhibition at 250 µg/disc (Aspergillus viridinutans) of 6 mm, a zone of inhibition at 250 µg/disc (Escherichia coli) of 5 mm and a zone of inhibition at 250 µg/disc (Bacillus subtilis) of 3 mm.

For `N#Cc1c(-c2cccs2)cc(-c2cccs2)n([C@@H]2O[C@H](CO)[C@H](O)[C@H](O)[C@H]2O)c1=O`, the zone of inhibition at 250 µg/disc (Aspergillus viridinutans) was 8 mm, the zone of inhibition at 250 µg/disc (Escherichia coli) was 0 mm and the zone of inhibition at 250 µg/disc (Bacillus subtilis) was 4 mm.

Compound `CC(=O)OCCCCOc1nc(-c2ccccn2)cc(-c2ccc(Cl)cc2)c1C#N` has a zone of inhibition at 250 µg/disc (Aspergillus niger) of 9 mm, a zone of inhibition at 250 µg/disc (Aspergillus viridinutans) of 7 mm and a zone of inhibition at 250 µg/disc (Escherichia coli) of 0 mm. For the same compound, the zone of inhibition at 250 µg/disc (Bacillus subtilis) was 3 mm.

`N#Cc1c(-c2ccc(Cl)cc2)cc(-c2ccccn2)nc1OCCCCO` showed a zone of inhibition at 250 µg/disc (Aspergillus niger) of 7 mm, a zone of inhibition at 250 µg/disc (Aspergillus viridinutans) of 5 mm and a zone of inhibition at 250 µg/disc (Escherichia coli) of 0 mm. It also gave a zone of inhibition at 250 µg/disc (Bacillus subtilis) of 2 mm.

In the case of `CC(=O)OCCOCn1c(-c2cccs2)cc(-c2cccs2)c(C#N)c1=O`, the zone of inhibition at 250 µg/disc (Aspergillus niger) is reported as 8 mm, the zone of inhibition at 250 µg/disc (Aspergillus viridinutans) is reported as 7 mm and the zone of inhibition at 250 µg/disc (Escherichia coli) is reported as 0 mm. It also gave a zone of inhibition at 250 µg/disc (Bacillus subtilis) of 10 mm.
